# Measured values from ChEMBL document CHEMBL4334439, “Discovery, Optimization, and Target Identification of Novel Potent Broad-Spectrum Antiviral Inhibitors” (J Med Chem, 2019).
# The source made the active and inactive calls. The calls are words filed in the database; no cut-off is given here.
# Assays:
# Hepatitis C virus [1] = test: Antiviral activity against GFP-fused HCV JFH-1 harboring K78E/E2-G451R/NS3-M260K/NS5A-T462I mutant infected in human Huh7.5.1 cells assessed as reduction in viral infection preincubated for 2 hrs followed by viral infection and measured after 48 hrs by epifluorescence microscopic analysis; format: functional, organism-based; conditions: Hepacivirus hominis
# How it was run: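 Huh7.5.1 cells at 3×10^4/well, cultured overnight at 37 °C in 5% CO2, were pretreated 2 h with compound over 0.0004–0.05 μM. Cells were then infected with HCV-GFP at MOI 1, and GFP expression was imaged by epifluorescence microscopy at 48 hpi.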
# [2] = tested on: Middle East respiratory syndrome-related coronavirus; test: Antiviral activity against MERS-CoV infected in human Caco2 cells assessed as inhibition of viral replication measured at 18 hrs post-infection by plaque formation assay; format: functional, organism-based; conditions: Caco-2, 18 h
# Hepatitis C virus [3] = test: Antiviral activity against HCV infected in human Huh7.5.1 cells assessed as decrease in viral infection in presence of uridine; format: functional, organism-based, Hepacivirus hominis; conditions: Huh-7.5.1
# How it was run: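 HCV antiviral EC50 in Huh7.5.1 cells was measured with 0.5 mM uridine supplemented, and compared with the EC50 obtained without uridine.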
# Influenza A virus = test: Antiviral activity against Gaussia tagged Influenza A virus (A/Puerto Rico/8/34(H1N1)) infected in MDCK cells assessed as inhibition of H1N1 replication measured at 24 hrs post infection by luciferase reporter gene assay; format: functional, organism-based; conditions: A/Puerto Rico/8/1934(H1N1)
# How it was run: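 MDCK cells at 1×10^5/well, cultured overnight, were infected with A/PR/8/34(H1N1)-Gaussia luciferase at MOI 0.1. Compound (0.05–20 µM) was added immediately. Luminescence or qRT-PCR was read at 24 hpi; EC50 is 50% reduction.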
# Hepatitis C virus [4] = test: Antiviral activity against EGFP-fused HCV JFH-1 harboring K78E/E2-G451R/NS3-M260K/NS5A-T462I mutation infected in human Huh7.5.1 cells assessed as combination index after 2 days in presence of boceprevir by qRT-PCR analysis; format: functional, Hepacivirus hominis
# How it was run: (§1)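 In HCVcc-infected Huh7.5.1 cells (1×10^4/well, overnight, 37 °C), compound was given at various concentrations alone or with the named approved antiviral. After 2 days HCV RNA was quantified by qRT-PCR to derive the combination index.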
# Hepatitis C virus [5] = test: Antiviral activity against EGFP-fused HCV JFH-1 harboring K78E/E2-G451R/NS3-M260K/NS5A-T462I mutation infected in human Huh7.5.1 cells assessed as reduction in viral RNA level after 2 days in presence of telaprevir by qRT-PCR analysis; format: functional, organism-based; conditions: Hepacivirus hominis
# How it was run: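 Huh7.5.1 cells at 1×10^4/well, grown overnight at 37 °C. HCVcc was mixed with serially diluted compound (top 30 or 6 μM), given alone or with the named drug, and added to the cells. Viral RNA was read by qRT-PCR after 2 days. EC50 is the concentration giving 50% RNA reduction.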
# [6] = biological target: Heat shock protein HSP90 (Homo sapiens) (UniProt P07900+P08238); test: Binding affinity to HSP90 (unknown origin); format: protein assay
# Chikungunya virus = test: Antiviral activity against CHIKV infected in African green monkey Vero cells assessed as reduction in viral titre measured at 36 hrs post infection; format: functional, organism-based
# Zika virus = test: Antiviral activity against ZIKV infected in human Huh7.5.1 cells assessed as inhibition of viral replication measured after 3 days qRT-PCR analysis; format: functional, organism-based; conditions: Huh-7.5.1, 72 h
# How it was run: (§2)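 Huh7.5.1 cells were infected with DENV II or ZIKV at MOI 0.1 and treated with compound. Viral RNA was quantified by qRT-PCR after 3 days. EC50 is 50% reduction of RNA level.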
# Dengue virus = test: Antiviral activity against DENV infected in human Huh7.5.1 cells assessed as inhibition of viral replication measured after 3 days by qRT-PCR analysis; format: functional, organism-based; conditions: Huh-7.5.1, 72 h; how it was run: as §2
# [7] = Cytotoxicity against MDCK cells infected with Gaussia tagged Influenza A virus (A/Puerto Rico/8/34(H1N1)) measured after 48 hrs by WST1 assay; format: cell-based, Canis lupus familiaris; conditions: dog
# How it was run: (§3)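 Cells at 1×10^4/well, cultured overnight at 37 °C, were incubated 48 h with serially diluted compound. Viability was read by WST-1 absorbance (OD450/OD630).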
# [8] = Selectivity index, ratio of CC50 for human Caco2 cells to EC50 for MERS-CoV infected in human Caco2 cells; format: toxicity, cell-based; conditions: read-out: Ratio CC50/EC50
# Hepatitis C virus [9] = test: Antiviral activity against EGFP-fused HCV JFH-1 harboring K78E/E2-G451R/NS3-M260K/NS5A-T462I mutation infected in human Huh7.5.1 cells assessed as combination index after 2 days in presence of cyclosporin A by qRT-PCR analysis; format: functional, Hepacivirus hominis; how it was run: as §1
# [10] = Cytotoxicity against African green monkey Vero cells infected with SFTSV measured after 48 hrs by WST1 assay; format: cell-based; conditions: chlorocebus sabaeus; how it was run: as §3
# [11] = tested on: Human immunodeficiency virus; test: Antiviral activity against HIV pseudotyped virions infected in human HEK293T cells cotransfected with envelope deficient pNL4-3.luc.R-E- plasmid and VSVG plasmid assessed as inhibition of HIV replication preincubated for 15 mins followed by viral infection and measured at 48 hrs post-infection by luciferase based luminescence method; format: functional, organism-based; conditions: Human immunodeficiency virus 1, HEK-293T
# How it was run: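 VSV-G-pseudotyped HIV (pNL4-3.luc.R-E-) was made in HEK293T by calcium phosphate transfection, collected at 48 h and diluted to 0.2 ng p24/ml. HEK293T cells in 24-well plates got compound 15 min before 0.5 mL pseudovirus. Cells were lysed 48 h post-infection for luciferase.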
compound,measurement,setting,value
CCN(CC)c1ccc(Oc2ccc(-c3[nH]c4cccc(F)c4c(=O)c3C)cc2F)cc1,Activity,Hepatitis C virus [1],Dose-dependent effect
same,EC50,[2],333 nM
same,EC50,Hepatitis C virus [3],2800 nM
same,EC50,Influenza A virus,240 nM
same,CI,Hepatitis C virus [4],>50
same,Activity,Hepatitis C virus [5],Dose-dependent effect
same,Activity,[6],inactive
same,EC50,Chikungunya virus,260 nM
same,EC50,Zika virus,20 nM
same,EC50,Dengue virus,7 nM
same,CC50 at 48 h,[7],> 2500 nM
same,selectivity ratio,[8],> 7.5
same,CI,Hepatitis C virus [9],>50
same,CC50 at 48 h,[10],> 2500 nM
same,EC50,[11],13 nM
